From article PMC11310838 (RSC Advances, 2024)
Read-outs that look alike come from different tables or passages of the source.

Legend:
[1] = tested on: HEPG2 cell line; experiment: Sulforhodamine B; type: cell-based, human; settings: for IC50: read-out: IC50 (μM) ± SD HEPG2; for inhibition at 100 µM: read-out: Percentage of cell growth inhibition at [100 μM] HEPG2
Procedure, shortened: (§1)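 Carcinoma lines came from the National Cancer Institute, Cairo, and were grown as monolayers in DMEM with 10% FBS and 1% penicillin–streptomycin. Final DMSO was ≤0.1% (v/v). Cells were treated for 48 h either at a single 100 μM dose (% growth inhibition) or at 0, 6.25, 12.5, 25 and 50 μM. SRB staining was read at 570 nm as % viability. IC50 came from dose–response curve fitting.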

[2] = tested on: MCF7 cell line; experiment: Sulforhodamine B; type: cell-based, human; settings: for IC50: read-out: IC50 (μM) ± SD MCF7; for inhibition at 100 µM: read-out: Percentage of cell growth inhibition at [100 μM] MCF7
Procedure, shortened: as §1

[3] = tested on: HCT116 cell line; experiment: Sulforhodamine B; type: cell-based, human; settings: for inhibition at 100 µM: read-out: Percentage of cell growth inhibition at [100 μM] HCT116
Procedure, shortened: as §1

[4] = tested on: cancer cell lines (HCT116, HEPG2, MCF7); experiment: SRB single-dose screen, summary over cancer cell lines; type: cell-based; settings: Homo sapiens, 48 h, read-out: percentage of cell growth inhibition on the cancer cell lines
Procedure, shortened: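 Human carcinoma lines grown as monolayers in DMEM with 10% FBS and 1% penicillin–streptomycin. Each test compound was applied once at 100 μM for 48 h, with final DMSO at most 0.1% (v/v) in control and treated wells. Growth was measured by sulforhodamine-B staining, with OD read at 570 nm. Percentage growth inhibition was calculated from viability relative to the untreated control.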

[5] = tested on: HDF cell line (Human Dermal Fibroblasts); experiment: Sulforhodamine B; type: cell-based; settings: 48 h; for inhibition at 100 µM: Homo sapiens, HDF, read-out: Percentage of cell growth inhibition at [100 μM] HDF
Procedure, shortened: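 Normal human dermal fibroblasts came from the National Cancer Institute, Cairo. Final DMSO was ≤0.1% (v/v). Cells were exposed to the test compound at a single 100 μM dose for 48 h. Growth inhibition was measured by the sulforhodamine-B method, with absorbance read at 570 nm and expressed as percentage of cell viability.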

[6] = Homo sapiens, HCT-116, 48 h, read-out: IC50 (μM) ± SD HCT116, 48 h treatment, SRB
[7] = single dose 100 μM, 48 h, SRB, mean ± SD

Structure (SMILES)	inhibition at 100 µM ([1]; Homo sapiens, HepG2, 48 h)	inhibition at 100 µM ([2]; Homo sapiens, MCF7, 48 h)	inhibition at 100 µM ([3]; Homo sapiens, HCT-116, 48 h)	inhibition at 100 µM [5]	also measured
Cc1nc(NN=Cc2ccc(OCC(=O)N3CCN(C(=O)COc4ccc(C=NNc5nc(C)c(N=Nc6ccc([N+](=O)[O-])cc6)s5)cc4)CC3)cc2)sc1N=Nc1ccc([N+](=O)[O-])cc1 [Compound 9e, 1,1′-(Piperazine-1,4-diyl)bis(2-(4-(((4-methyl-5-(4-nitrophenylazo)thiazol-2-yl)hydrazono)methyl)-phenoxy)ethanone)]	77.5 ± 7.73%	84.6 ± 2.02%	86.8 ± 2.09%	18.6 ± 32.1%	IC50 ([1]; Homo sapiens, HepG2, 48 h): 32.2 ± 4.5 µM; IC50 ([2]; Homo sapiens, MCF7, 48 h): 22 ± 4.5 µM; IC50 [3, 6]: 20.4 ± 3.4 µM; inhibition at 100 µM [4]: > 80%
NC(=S)NN=Cc1ccc(OCC(=O)N2CCN(C(=O)COc3ccc(C=NNC(N)=S)cc3)CC2)cc1 [Compound 7a, 1,1′-(Piperazine-1,4-diyl)bis(2-(4-(2-carbamothioylhydrazono)methylphenoxy)ethanone)]	83.3 ± 7.47%	85.3 ± 5.2%	86.2 ± 5.33%	45.1 ± 30.1%	
O=C(COc1ccc(C=NN=c2[nH]c(-c3cc4ccccc4oc3=O)cs2)cc1)N1CCN(C(=O)COc2ccc(C=NN=c3[nH]c(-c4cc5ccccc5oc4=O)cs3)cc2)CC1 [Compound 15e, 1,1′-(Piperazine-1,4-diyl)bis(2-(4-(((4-(coumarin-3-yl)thiazol-2(3H)-ylidene)hydrazineylidene)-methyl)phenoxy)ethanone)]	74.4 ± 4.88%	68.4 ± 7.33%	73.9 ± 4.08%	68.1 ± 10.1%	
COc1cccc2c1C(=O)c1c(O)c3c(c(O)c1C2=O)C[C@@](O)(C(=O)CO)C[C@@H]3O[C@H]1C[C@H](N)[C@H](O)[C@H](C)O1 [DOX, reference compound]					IC50 ([1]; 48 h treatment, SRB): 8.42 ± 1.7 µM; Percentage of cell growth inhibition at [100 μM] HEPG2 [1, 7]: 89.09 ± 0.63%; IC50 ([2]; 48 h treatment, SRB): 7.59 ± 1.4 µM; Percentage of cell growth inhibition at [100 μM] MCF7 [2, 7]: 86.37 ± 1.82%; IC50 ([3]; read-out: IC50 (μM) ± SD HCT116, 48 h treatment, SRB): 7.7 ± 1.5 µM; Percentage of cell growth inhibition at [100 μM] HCT116 [3, 7]: 82.77 ± 2.98%; Percentage of cell growth inhibition at [100 μM] HDF ([5]; single dose 100 μM, SRB, normal cells, mean ± SD): 30.53 ± 9.75%
O=C(COc1ccccc1C=NN=c1[nH]c(-c2cc3ccccc3oc2=O)cs1)N1CCN(C(=O)COc2ccccc2C=NN=c2[nH]c(-c3cc4ccccc4oc3=O)cs2)CC1 [Compound 15h, 1,1′-(Piperazine-1,4-diyl)bis(2-(2-(((4-(coumarin-3-yl)thiazol-2(3H)-ylidene)hydrazineylidene)-methyl)phenoxy)ethanone)]	70.1 ± 8.68%	46.7 ± 11.3%	36.4 ± 13.8%	44 ± 51.5%	
Cc1nc(NN=Cc2ccc(OCC(=O)N3CCN(C(=O)COc4ccc(C=NNc5nc(C)c(N=Nc6ccc(Cl)cc6)s5)cc4)CC3)cc2)sc1N=Nc1ccc(Cl)cc1 [Compound 9d, 1,1′-(Piperazine-1,4-diyl)bis(2-(4-(((4-methyl-5-(4-chlorophenylazo)thiazol-2-yl)hydrazono)-methyl)phenoxy)ethanone)]	73.1 ± 5.28%	90.5 ± 1.99%	89.1 ± 2.04%	57.7 ± 18%	
Cc1nc(NN=Cc2ccccc2OCC(=O)N2CCN(C(=O)COc3ccccc3C=NNc3nc(C)c(N=Nc4ccc(F)cc4)s3)CC2)sc1N=Nc1ccc(F)cc1 [Compound 9g, 1,1′-(Piperazine-1,4-diyl)bis(2-(2-(((4-methyl-5-(4-fluorophenylazo)thiazol-2-yl)hydrazono)-methyl)phenoxy)ethanone)]	91.8 ± 3.29%	88.7 ± 4.11%	80.6 ± 7.04%	71.1 ± 21.6%	
Cc1nc(NN=Cc2ccccc2OCC(=O)N2CCN(C(=O)COc3ccccc3C=NNc3nc(C)c(N=Nc4ccc([N+](=O)[O-])cc4)s3)CC2)sc1N=Nc1ccc([N+](=O)[O-])cc1 [Compound 9j, 1,1′-(Piperazine-1,4-diyl)bis(2-(2-(((4-methyl-5-(4-nitrophenylazo)thiazol-2-yl)hydrazono)-methyl)phenoxy)ethanone)]	83.1 ± 7.22%	71.4 ± 20.5%	87.7 ± 4.3%	12 ± 6.04%	
O=C(COc1ccc(C=NN=c2[nH]c(-c3ccccc3)cs2)cc1)N1CCN(C(=O)COc2ccc(C=NN=c3[nH]c(-c4ccccc4)cs3)cc2)CC1 [Compound 15a, 1,1′-(Piperazine-1,4-diyl)bis(2-(4-(((4-phenylthiazol-2(3H)-ylidene)hydrazineylidene)methyl)-phenoxy)ethanone)]	67.9 ± 7.03%	87.3 ± 1.63%	78.1 ± 6.5%	50.2 ± 21.5%	
Cc1ccc(N=Nc2sc(NN=Cc3ccccc3OCC(=O)N3CCN(C(=O)COc4ccccc4C=NNc4nc(C)c(N=Nc5ccc(C)cc5)s4)CC3)nc2C)cc1 [Compound 9f, 1,1′-(Piperazine-1,4-diyl)bis(2-(2-(((4-methyl-5-(4-tolylazo)thiazol-2-yl)hydrazono)methyl)-phenoxy)ethanone)]	93.5 ± 2.07%	85.5 ± 2.11%	85.4 ± 6.41%	78.3 ± 3.64%	
Cc1nc(NN=Cc2ccc(OCC(=O)N3CCN(C(=O)COc4ccc(C=NNc5nc(C)c(N=Nc6ccc(F)cc6)s5)cc4)CC3)cc2)sc1N=Nc1ccc(F)cc1 [Compound 9c, 1,1′-(Piperazine-1,4-diyl)bis(2-(4-(((4-methyl-5-(4-fluorophenylazo)thiazol-2-yl)hydrazono)-methyl)phenoxy)ethanone)]	77.2 ± 3.1%	90.3 ± 1.3%	87.2 ± 4.53%	67.7 ± 11.5%	
O=C(COc1ccc(C=NN=c2sc(-c3ccccc3)nn2-c2ccccc2)cc1)N1CCN(C(=O)COc2ccc(C=NN=c3sc(-c4ccccc4)nn3-c3ccccc3)cc2)CC1 [Compound 13a, 1,1′-(Piperazine-1,4-diyl)bis(2-(4-(((3,5-diphenyl-1,3,4-thiadiazol-2(3H)-ylidene)hydrazono)-methyl)phenoxy)ethanone)]	71.4 ± 4.92%	88.2 ± 1.88%	78.1 ± 5.78%	52.5 ± 14.8%	
Cc1nc(NN=Cc2ccccc2OCC(=O)N2CCN(C(=O)COc3ccccc3C=NNc3nc(C)c(N=Nc4ccc(Cl)cc4)s3)CC2)sc1N=Nc1ccc(Cl)cc1 [Compound 9h, 1,1′-(Piperazine-1,4-diyl)bis(2-(2-(((4-methyl-5-(4-chlorophenylazo)thiazol-2-yl)hydrazono)-methyl)phenoxy)ethanone)]	84 ± 3.07%	81 ± 7.44%	77.7 ± 8.59%	56 ± 23.6%	
O=C(COc1ccc(C=NN=c2sc(-c3ccc(Cl)cc3)nn2-c2ccccc2)cc1)N1CCN(C(=O)COc2ccc(C=NN=c3sc(-c4ccc(Cl)cc4)nn3-c3ccccc3)cc2)CC1 [Compound 13b, 1,1′-(Piperazine-1,4-diyl)bis(2-(4-(((5-(4-chlorophenyl)-3-phenyl-1,3,4-thiadiazol-2(3H)-ylidene)-hydrazono)methyl)phenoxy)ethanone)]	85.1 ± 3.16%	90.8 ± 1.39%	89.3 ± 2.83%	79.2 ± 3.71%	IC50 ([1]; Homo sapiens, HepG2, 48 h): 24.5 ± 4 µM; IC50 ([2]; Homo sapiens, MCF7, 48 h): 19.4 ± 3 µM; IC50 [3, 6]: 18.4 ± 4 µM; inhibition at 100 µM [4]: > 80%
COc1ccc(-c2csc(=NN=Cc3ccc(OCC(=O)N4CCN(C(=O)COc5ccc(C=NN=c6[nH]c(-c7ccc(OC)cc7)cs6)cc5)CC4)cc3)[nH]2)cc1 [Compound 15b, 1,1′-(Piperazine-1,4-diyl)bis(2-(4-(((4-(4-methoxyphenyl)thiazol-2(3H)-ylidene)hydrazineylidene)-methyl)phenoxy)ethanone)]	83.4 ± 9.48%	50.6 ± 10.2%	21.8 ± 16.5%	48 ± 48.5%	
O=C(COc1ccccc1C=NN=c1sc(-c2ccccc2)nn1-c1ccccc1)N1CCN(C(=O)COc2ccccc2C=NN=c2sc(-c3ccccc3)nn2-c2ccccc2)CC1 [Compound 13c, 1,1′-(Piperazine-1,4-diyl)bis(2-(2-(((3,5-diphenyl-1,3,4-thiadiazol-2(3H)-ylidene)hydrazono)-methyl)phenoxy)ethanone)]	68.8 ± 12.7%	86.2 ± 1.83%	76.4 ± 5.38%	60.8 ± 3.09%	
O=C(COc1ccccc1C=NN=c1sc(-c2ccc(Cl)cc2)nn1-c1ccccc1)N1CCN(C(=O)COc2ccccc2C=NN=c2sc(-c3ccc(Cl)cc3)nn2-c2ccccc2)CC1 [Compound 13d, 1,1′-(Piperazine-1,4-diyl)bis(2-(2-(((5-(4-chlorophenyl)-3-phenyl-1,3,4-thiadiazol-2(3H)-ylidene)-hydrazono)methyl)phenoxy)ethanone)]	80 ± 3.39%	86.4 ± 2.56%	88.9 ± 1.38%	64 ± 10.8%	
